Results reported in ChEMBL document CHEMBL3232839, “Identification of isosilybin a from milk thistle seeds as an agonist of peroxisome proliferator-activated receptor gamma” (J Nat Prod, 2014).
Active and inactive are the calls of the source. The calls are words filed in the database; no cut-off is given here.

How the values were obtained:
[1] = biological target: T1, Peroxisome proliferator-activated receptor gamma (Homo sapiens) (UniProt P37231); assay: Agonist activity at human PPAR-gamma expressed in HEK293 cells at 30 uM after 18 hrs by luciferase reporter gene assay relative to control
T1 sequence (whole entry): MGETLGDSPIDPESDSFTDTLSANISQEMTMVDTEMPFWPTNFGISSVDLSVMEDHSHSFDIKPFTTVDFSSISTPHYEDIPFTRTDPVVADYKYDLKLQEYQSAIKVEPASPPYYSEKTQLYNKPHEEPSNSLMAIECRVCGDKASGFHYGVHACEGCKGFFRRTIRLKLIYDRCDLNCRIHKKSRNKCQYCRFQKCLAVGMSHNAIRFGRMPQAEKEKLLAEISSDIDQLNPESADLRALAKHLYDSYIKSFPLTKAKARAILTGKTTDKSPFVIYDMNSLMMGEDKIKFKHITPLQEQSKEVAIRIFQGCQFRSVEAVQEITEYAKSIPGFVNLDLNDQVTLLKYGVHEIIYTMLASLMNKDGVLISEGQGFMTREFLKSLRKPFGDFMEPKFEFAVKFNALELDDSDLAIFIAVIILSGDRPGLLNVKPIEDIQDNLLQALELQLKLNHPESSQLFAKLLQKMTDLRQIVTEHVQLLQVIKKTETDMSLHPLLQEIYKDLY

[2] = biological target: T1, Peroxisome proliferator-activated receptor gamma (Homo sapiens); assay: Reduction of pioglitazone-mediated human PPAR-gamma activation expressed in HEK293 cells after 18 hrs by luciferase reporter gene assay; format: cell-based
Summary of the method: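 Co-treatment assay in human PPARγ/tk-PPREx3-luc/EGFP-transfected HEK-293 cells. Pioglitazone at varied concentrations was applied with or without 30 μM compound for 18 h, with DMSO vehicle at 0.1%. Luciferase was normalized to EGFP fluorescence and expressed as fold over vehicle. Means ± SD of three independent experiments in quadruplicate.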

[3] = biological target: T1, Peroxisome proliferator-activated receptor gamma (Homo sapiens); assay: Transactivation of human PPAR-gamma expressed in HEK293 cells after 18 hrs by luciferase reporter gene assay relative to control; format: cell-based
Summary of the method: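 HEK-293 cells transiently co-transfected by calcium phosphate with full-length human PPARγ expression plasmid (pSG5-PL-hPPAR-gamma1), tk-PPREx3-luc reporter and EGFP internal control. Cells were reseeded and treated for 18 h, with 0.1% DMSO as vehicle. Luciferase was normalized to EGFP fluorescence and expressed as fold induction over vehicle. Means ± SD of three independent experiments, each in quadruplicate.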

[4] = biological target: T1, Peroxisome proliferator-activated receptor gamma (Homo sapiens); assay: Agonist activity at human PPAR-gamma expressed in HEK293 cells at 30 uM after 18 hrs by luciferase reporter gene assay in presence of T0070907

COc1cc([C@H]2Oc3cc([C@H]4Oc5cc(O)cc(O)c5C(=O)[C@@H]4O)ccc3O[C@@H]2CO)ccc1O
Activity [1]: inactive

COc1cc(C2Oc3c(O)cc([C@H]4Oc5cc(O)cc(O)c5C(=O)[C@@H]4O)cc3C2CO)ccc1O (stereo not given in full)
Activity [1]: inactive

COc1cc([C@@H]2[C@H]3CO[C@@]4(O)C(=O)[C@@H]2C=C([C@H]2Oc5cc(O)cc(O)c5C(=O)[C@@H]2O)[C@@H]34)ccc1O
Activity [1]: inactive

COc1cc([C@@H]2Oc3ccc([C@H]4Oc5cc(O)cc(O)c5C(=O)[C@@H]4O)cc3O[C@H]2CO)ccc1O
Activity [1]: inactive

COc1cc([C@@H]2Oc3cc([C@H]4Oc5cc(O)cc(O)c5C(=O)[C@@H]4O)ccc3O[C@H]2CO)ccc1O
Activity [1]: inactive

COc1cc([C@H]2Oc3ccc([C@H]4Oc5cc(O)cc(O)c5C(=O)[C@@H]4O)cc3O[C@@H]2CO)ccc1O
Activity [2]: Active
fold change (FC) [1]: 2.08
Activity [3]: Dose-dependent effect
Activity [4]: inactive

O=C1c2c(O)cc(O)cc2O[C@H](c2ccc(O)c(O)c2)[C@H]1O
Activity [1]: inactive
